Where a SMILES comes first, the peptide text is derived from it. Where no end group is shown, it is not given here. The star is where a group is joined. Oxazole(5-CO) = O=C(c1cnco1)*; Crotonyl(E) = C/C=C/C(=O)*; 2Furoyl = O=C(c1ccco1)*; Cbz = O=C(OCc1ccccc1)*
Columns and labels:
AF9 YEATS [1] = target: T1, AF9 YEATS (Homo sapiens, UniProt P42568); assay: isothermal titration calorimetry; type: binding; settings: ITC Kd versus the crotonyl group (H3K9cr)
T1 sequence (P42568 1-138): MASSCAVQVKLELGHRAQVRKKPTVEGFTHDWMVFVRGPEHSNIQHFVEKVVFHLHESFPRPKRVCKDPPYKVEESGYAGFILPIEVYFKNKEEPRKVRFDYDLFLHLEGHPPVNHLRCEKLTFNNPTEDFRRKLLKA

ENL YEATS = target: T2, ENL YEATS (Homo sapiens, UniProt Q03111); assay: competitive photo-cross-linking assay, ENL YEATS; type: binding; settings: comparing with AF9 YEATS
T2 sequence (Q03111 1-138): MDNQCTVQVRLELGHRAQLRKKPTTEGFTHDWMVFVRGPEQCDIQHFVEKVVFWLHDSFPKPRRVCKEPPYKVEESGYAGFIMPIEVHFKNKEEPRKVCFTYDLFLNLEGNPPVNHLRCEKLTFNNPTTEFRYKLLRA

[2] = system: YEATS domains of YEATS2 and GAS41; assay: competitive photo-cross-linking assay, YEATS2 and GAS41 YEATS domains; type: binding, human; settings: AF9 and ENL versus YEATS2 and GAS41; result in words
AF9 YEATS [3] = target: T1, AF9 YEATS; assay: competitive photo-cross-linking assay; type: binding; settings: compared with ENL YEATS
endogenous ENL = target: T3, endogenous ENL (Homo sapiens, UniProt Q03111); assay: competitive photo-cross-linking pull-down in nuclear extracts, ENL; type: binding
T3 sequence (Q03111 1-559): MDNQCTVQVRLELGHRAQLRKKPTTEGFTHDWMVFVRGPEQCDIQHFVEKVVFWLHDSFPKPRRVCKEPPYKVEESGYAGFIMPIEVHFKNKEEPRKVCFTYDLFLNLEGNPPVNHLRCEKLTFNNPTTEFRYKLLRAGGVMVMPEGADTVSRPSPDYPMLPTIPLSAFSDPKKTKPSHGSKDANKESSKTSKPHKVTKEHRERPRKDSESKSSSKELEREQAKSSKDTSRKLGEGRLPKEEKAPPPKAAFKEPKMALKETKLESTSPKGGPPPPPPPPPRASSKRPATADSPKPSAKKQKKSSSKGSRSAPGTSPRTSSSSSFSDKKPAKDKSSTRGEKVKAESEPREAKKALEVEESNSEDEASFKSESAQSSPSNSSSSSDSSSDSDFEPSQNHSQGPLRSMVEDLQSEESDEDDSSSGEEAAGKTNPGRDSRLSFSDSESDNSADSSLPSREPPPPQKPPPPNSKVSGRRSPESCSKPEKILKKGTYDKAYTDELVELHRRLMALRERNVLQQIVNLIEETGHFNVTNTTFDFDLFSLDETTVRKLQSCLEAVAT

endogenous AF9 [4] = target: T4, endogenous AF9 (Homo sapiens, UniProt P42568); assay: competitive photo-cross-linking pull-down in nuclear extracts, AF9; type: binding
T4 sequence (P42568 1-568): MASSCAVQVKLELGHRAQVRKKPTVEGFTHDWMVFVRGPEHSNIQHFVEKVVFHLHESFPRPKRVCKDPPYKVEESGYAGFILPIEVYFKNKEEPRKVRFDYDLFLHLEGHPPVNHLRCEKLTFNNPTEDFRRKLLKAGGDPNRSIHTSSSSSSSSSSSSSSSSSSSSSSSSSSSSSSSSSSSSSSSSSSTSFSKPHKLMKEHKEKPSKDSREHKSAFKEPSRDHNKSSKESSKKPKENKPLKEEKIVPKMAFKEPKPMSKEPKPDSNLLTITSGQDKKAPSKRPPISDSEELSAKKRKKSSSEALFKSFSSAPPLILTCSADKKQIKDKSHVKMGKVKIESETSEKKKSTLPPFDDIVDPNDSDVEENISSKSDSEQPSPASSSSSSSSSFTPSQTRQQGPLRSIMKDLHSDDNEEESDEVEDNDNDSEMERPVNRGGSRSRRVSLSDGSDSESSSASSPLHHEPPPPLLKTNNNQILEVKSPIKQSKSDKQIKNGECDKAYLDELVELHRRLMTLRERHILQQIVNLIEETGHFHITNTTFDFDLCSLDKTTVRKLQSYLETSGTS

ENL = target: T5, ENL (Homo sapiens, UniProt Q03111); assay: cellular thermal shift assay; type: cell-based; settings: MOLM-13, MV4;11, HEL cells, 50 μM, 12 h; 55 °C, 57 °C, and 59 °C
T5 sequence (Q03111 1-559): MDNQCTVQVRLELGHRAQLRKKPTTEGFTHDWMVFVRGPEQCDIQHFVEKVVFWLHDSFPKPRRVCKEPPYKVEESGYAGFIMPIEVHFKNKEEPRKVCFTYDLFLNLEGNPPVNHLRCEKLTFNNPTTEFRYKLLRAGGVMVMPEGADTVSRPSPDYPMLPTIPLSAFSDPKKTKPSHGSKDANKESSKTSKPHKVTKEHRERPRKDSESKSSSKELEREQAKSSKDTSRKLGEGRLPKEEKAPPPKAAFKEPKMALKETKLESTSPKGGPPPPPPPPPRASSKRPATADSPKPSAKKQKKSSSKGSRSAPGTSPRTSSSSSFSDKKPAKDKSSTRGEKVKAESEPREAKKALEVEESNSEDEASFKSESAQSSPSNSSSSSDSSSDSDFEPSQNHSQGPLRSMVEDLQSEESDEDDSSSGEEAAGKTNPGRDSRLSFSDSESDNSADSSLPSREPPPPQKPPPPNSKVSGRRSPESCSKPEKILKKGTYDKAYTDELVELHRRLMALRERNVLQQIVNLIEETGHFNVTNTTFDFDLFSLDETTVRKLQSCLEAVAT
Method in brief: (§1)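 CETSA: MOLM-13 (Flag-ENL), MV4;11 or HEL cells were incubated with 50 μM test compound for 12 h, washed with PBS and resuspended in PBS with protease inhibitors (~3 million cells/100 μl). Aliquots were heated at indicated temperatures for 3 min, then held at room temperature for 3 min. Cells were lysed by two liquid-nitrogen freeze-thaw cycles and spun at 20,000×g for 20 min at 4 °C. Soluble supernatant was immunoblotted.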

endogenous AF9 [5] = target: T4, endogenous AF9; assay: cellular thermal shift assay; type: cell-based; settings: MOLM-13, MV4;11, HEL cells, 50 μM, 12 h
Method in brief: as §1

[6] = system: ENL at HOXA10, MYB, MYC and MEIS1 in MOLM-13 cells; assay: ChIP-qPCR of ENL at target genes; type: cell-based, human; settings: MOLM-13 (Flag-ENL) cells, 50 μM, 24 hours
Method in brief: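 MOLM-13 (Flag-ENL) cells (about 20 million) were treated with or without 50 μM test compound for 24 h, cross-linked with formaldehyde for 10 min at room temperature and quenched with glycine. Chromatin was sonicated to 600–800 bp. 50 μg chromatin (5 μg input) was immunoprecipitated overnight at 4 °C with anti-FLAG M2 magnetic beads, washed, eluted and reverse cross-linked. DNA was measured by qPCR as percentage of input, n = 4 (HOXA10) or 3 (others).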

MOLM-13 cells = assay: RT-qPCR of mRNA levels in MOLM-13 cells; type: cell-based, human
[7] = target: ENL YEATS domain, ENL (1–138) (human) (UniProt Q03111); assay: cross-linking
[8] = target: T6, AF9 YEATS domain, AF9 (1–138) (human, UniProt P42568 1-138); assay: cross-linking
T6 sequence (looked up): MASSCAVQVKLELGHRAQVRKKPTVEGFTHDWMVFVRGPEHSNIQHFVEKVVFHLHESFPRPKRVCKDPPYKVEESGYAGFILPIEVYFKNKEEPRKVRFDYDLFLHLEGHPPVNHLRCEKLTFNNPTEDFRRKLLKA

[9] = target: T6, AF9 YEATS domain, AF9 (1–138); assay: ITC
[10] = target: T7, ENL YEATS domain, ENL (1–138) (human, UniProt Q03111 1-138); assay: cross-linking
T7 sequence (looked up): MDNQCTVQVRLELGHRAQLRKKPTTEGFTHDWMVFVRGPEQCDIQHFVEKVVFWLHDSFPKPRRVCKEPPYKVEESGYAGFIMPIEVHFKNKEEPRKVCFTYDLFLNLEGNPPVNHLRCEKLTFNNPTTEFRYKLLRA

[11] = nuclear extracts of HeLa S3 and MOLM-13 (Flag-ENL), result in words

Molecule: C[C@H](NC(=O)[C@@H](NC(=O)[C@H](CCC(N)=O)NC(=O)[C@@H](N)CCCCN)[C@@H](C)O)C(=O)N[C@@H](CCCNC(=N)N)C(=O)N[C@@H](CCCCNC(=O)c1ccco1)C(=O)N[C@@H](CO)C(=O)N[C@H](C(=O)NCC(=O)NCC(N)=O)[C@@H](C)O [XL-07] (H-KQTARK(2Furoyl)STGG-NH2; N-terminus and C-terminus assumed)
- binding enhancement (AF9 YEATS [1]): 4.5 fold

Molecule: C[C@H](NC(=O)[C@@H](NC(=O)[C@H](CCC(N)=O)NC(=O)OCc1ccccc1)[C@@H](C)O)C(=O)N[C@@H](CCCNC(=N)N)C(=O)N[C@@H](CCCCNC(=O)c1ccco1)C(N)=O [XL-07i]
- lower potency against ENL YEATS (ENL YEATS): 5 fold
- selectivity among YEATS domains [2]: more selective toward the YEATS domains of AF9 and ENL over YEATS2 and GAS41

Molecule: C[C@H](NC(=O)[C@@H](NC(=O)[C@H](CCC(N)=O)NC(=O)[C@@H](N)CCCCN)[C@@H](C)O)C(=O)N[C@@H](CCCNC(=N)N)C(=O)N[C@@H](CCCCNC(=O)c1cnco1)C(=O)N[C@@H](CO)C(=O)N[C@H](C(=O)NCC(=O)NCC(N)=O)[C@@H](C)O [XL-13] (H-KQTARK(Oxazole(5-CO))STGG-NH2; N-terminus and C-terminus assumed)
- binding enhancement (AF9 YEATS [1]): 14.7 fold

Molecule: C[C@H](NC(=O)OCc1ccccc1)C(=O)N[C@@H](CCCNC(=N)N)C(=O)N[C@@H](CCCCNC(=O)c1cnco1)C(N)=O [XL-13m]
- weaker inhibition against AF9 YEATS (AF9 YEATS [3]): 4.5 fold
- photo-H3K9cr-induced enrichment of ENL (endogenous ENL; [11]): significantly inhibited
- inhibition at 2 µM (endogenous ENL; read-out: inhibition of photo-H3K9cr-induced enrichment of endogenous ENL): ~50%
- enrichment of AF9 (endogenous AF9 [4]; [11]): little effects
- inhibition at 2 µM (endogenous AF9 [4]; read-out: inhibition of enrichment of AF9): ~3%
- thermal stability of ENL (soluble protein) (ENL): higher abundance of soluble ENL proteins
- thermal stability of endogenous AF9 (endogenous AF9 [5]): almost no differences
- abundance of ENL at HOXA10, MYB, MYC and MEIS1 [6]: decreases in the abundance of ENL
- transcription levels of HOXA10, MYB, MYC and MEIS1 (MOLM-13 cells; MOLM-13 (Flag-ENL) cells, 50 μM, 24 hours): significant loss in the transcription levels
- transcription suppression of MYC and HOXA9 (MOLM-13 cells; co-treatment of XL-13m (50 μM) and EPZ-5676 (500 nM), 72 hours): enhanced effect on the transcription suppression

Molecule: C[C@H](NC(=O)OCc1ccccc1)C(=O)N[C@@H](C)C(=O)N[C@@H](CCCNC(=N)N)C(=O)N[C@@H](CCCCNC(=O)c1cnco1)C(N)=O [XL-13n] (Cbz-AARK(Oxazole(5-CO))-NH2)
- weaker inhibition against AF9 YEATS (AF9 YEATS [3]): 6.1 fold

Molecule: XL-13l (dipeptide with only the RK signature motif, 5-oxazolecarbonyl at K27)
- IC50 [7]: 3.3 µM

B1: XL-07h (pentapeptide with the QTARK sequence) (peptide)
peptide: QTARK(2Furoyl)
- IC50 [8]: 4500 nM

B2: XL-07i (pentapeptide XL-07h, QTARK, N-terminus capped with a carboxybenzyl group; 2-furancarbonyl lysine) (peptide)
peptide: Cbz-QTARK(2Furoyl)
- Kd [9]: 330 nM
- fold lower potency than against AF9 YEATS [10]: 5 fold
- IC50 [8]: 260 nM

B3: XL-13a (XL-07i with the 2-furancarbonyl group replaced by a 5-oxazolecarbonyl group) (peptide)
peptide: Cbz-QTARK(Oxazole(5-CO))
- Kd [9]: 130 nM
- fold lower potency than against AF9 YEATS [10]: 2.9 fold
- IC50 [8]: 240 nM

B4: H3K9cr peptide (histone H3 residues 4–13, Lys 9 crotonylated) (peptide, UniProt P68431 5-14, looked up)
peptide: KQTARK(Crotonyl(E))STGG
- Kd [9]: 14700 nM
- IC50 [8]: 6000 nM

Source: paper PMC6503841 (Nature chemical biology, 2018)
